Consider five compounds from ChEMBL document CHEMBL3751740, “New MKLP-2 inhibitors in the paprotrain series: Design, synthesis and biological evaluations” (Bioorg Med Chem, 2016).

The test system of assay [1] is KB. Nature of the assay: Growth inhibition of human KB cells after 72 hrs by MTS assay. Type of assay: functional. A general note: Tetrazolium dyes change colour on reduction, which living cells bring about.
The target of assay [2] is T1, Kinesin-like protein KIF20A (Homo sapiens, UniProt O95235).
T1 sequence (O95235 whole entry): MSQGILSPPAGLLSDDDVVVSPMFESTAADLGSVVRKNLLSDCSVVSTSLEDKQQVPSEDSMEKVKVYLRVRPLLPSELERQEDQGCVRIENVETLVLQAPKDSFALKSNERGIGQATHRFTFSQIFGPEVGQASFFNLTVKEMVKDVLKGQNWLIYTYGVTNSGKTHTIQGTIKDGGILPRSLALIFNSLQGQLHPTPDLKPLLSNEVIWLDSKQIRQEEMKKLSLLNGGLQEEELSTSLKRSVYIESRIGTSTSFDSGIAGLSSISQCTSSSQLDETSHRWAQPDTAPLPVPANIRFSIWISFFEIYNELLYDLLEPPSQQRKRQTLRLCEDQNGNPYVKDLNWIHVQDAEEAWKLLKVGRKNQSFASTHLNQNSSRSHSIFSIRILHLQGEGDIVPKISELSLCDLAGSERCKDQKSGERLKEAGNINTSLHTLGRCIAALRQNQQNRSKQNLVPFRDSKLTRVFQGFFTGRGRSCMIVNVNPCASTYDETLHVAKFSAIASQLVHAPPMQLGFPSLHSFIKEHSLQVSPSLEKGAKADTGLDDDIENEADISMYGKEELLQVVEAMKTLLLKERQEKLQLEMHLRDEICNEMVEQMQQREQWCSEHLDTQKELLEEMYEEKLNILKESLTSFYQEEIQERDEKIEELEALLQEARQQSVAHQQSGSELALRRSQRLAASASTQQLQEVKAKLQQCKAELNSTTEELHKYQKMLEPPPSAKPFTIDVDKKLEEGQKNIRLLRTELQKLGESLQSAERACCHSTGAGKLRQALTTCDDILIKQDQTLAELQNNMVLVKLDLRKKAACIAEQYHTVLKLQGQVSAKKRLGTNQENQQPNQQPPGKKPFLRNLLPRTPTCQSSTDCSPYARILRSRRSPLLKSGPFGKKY
Nature of the assay: Inhibition of microtubule-stimulated N-terminal MKLP-2 (56 to 505 residues) ATPase activity isolated from human hepatocellular carcinoma cells by pyruvate kinase/lactate dehydrogenase enzyme linked assay.

Assay [3] addresses T1, Kinesin-like protein KIF20A. Nature of the assay: Inhibition of N-terminal MKLP2 (56 to 505 residues) ATPase basal activity isolated from human hepatocellular carcinoma cells by pyruvate kinase/lactate dehydrogenase enzyme linked assay.
A further assay deals with A549. Nature of the assay: Growth inhibition of human A549 cells incubated for 4 days by WST-1 assay. Type of assay: functional. As to conditions: A549, 96 h. The essentials: (§1)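 Cells were kept at 37 °C under 5% CO2 and plated on day 0 at 500–5000 cells/well. On day 1 they received ten concentrations from 0.0025 to 50 µM (final), in triplicate. On day 4 WST-1 was added, followed by 30 min–4 h incubation and absorbance at 450 nm. GI50 is the concentration killing 50% of cells.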

The test system of another assay is MDA-MB-231. Nature of the assay: Growth inhibition of human MDA-MB-231 cells incubated for 4 days by WST-1 assay. The assay is classed as functional. As to conditions: MDA-MB-231, 96 h. In outline: as §1
Assay [4] in a line: Growth inhibition of human PK59 cells incubated for 4 days by WST-1 assay. Type of assay: functional. The note with it: PK-59, 96 h. In outline:
as §1

A further assay concerns HepG2. Nature of the assay: Growth inhibition of human HepG2 cells incubated for 4 days by WST-1 assay. Type of assay: functional. As to conditions: HepG2, 96 h. The essentials:
as §1

A further assay relates to K562. Nature of the assay: Growth inhibition of human K562 cells incubated for 4 days by WST-1 assay. The assay is classed as functional. As to conditions: K562, 96 h. In outline:
as §1

The species entered for assay [5] is Ovis aries. Nature of the assay: (§2) Inhibition of sheep brain tubulin polymerization by UV spectrophotometric analysis. Also on record: concentration or dose not given beside the values. As to conditions: concentration not given here. The essentials: (§3)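 Tubulin purified from sheep brain by two assembly/disassembly cycles, about 2–3 mg/mL in 0.1 M MES, 0.5 mM MgCl2, 1 mM EGTA, 1 mM GTP, pH 6.6. Compound in DMSO added at 0 °C, then moved to a 37 °C thermostated cell. Assembly followed by turbidity at 350 nm for a few min.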

The nature of assay [6]: Growth inhibition of human MIAPaCa2 cells incubated for 4 days by WST-1 assay. The assay is classed as functional. As to conditions: MIA PaCa-2, 96 h. The essentials:
as §1

In another assay the test system is NCI-H460. Nature of the assay: Growth inhibition of human NCI-H460 cells incubated for 4 days by WST-1 assay. The assay is classed as functional. The note with it: NCI-H460, 96 h. In outline: as §1
The next assay relates to MCF7. Nature of the assay: Growth inhibition of human MCF7 cells incubated for 4 days by WST-1 assay. The assay is classed as functional. The note with it: MCF7, 96 h. The essentials:
as §1

The subject of another assay is HT-29. Nature of the assay: Growth inhibition of human HT-29 cells incubated for 4 days by WST-1 assay. Type of assay: functional. As to conditions: HT-29, 96 h. The essentials:
as §1

The species entered for assay [7] is Ovis aries. Nature of the assay: Induction of sheep brain microtubule disassembly by UV spectrophotometric analysis. In outline:
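Sheep brain tubulin, purified by two assembly/disassembly cycles and held in MES buffer with GTP at pH 6.6, was polymerized at 37 °C for 10 min. Compound was then added to the MTs at 0 °C and depolymerization was followed over the next few minutes by turbidity at 350 nm.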

A short description of assay [8]: Growth inhibition of human HCT116 cells incubated for 4 days by WST-1 assay. The note with it: HCT-116, 96 h. Type of assay: functional. In outline: as §1
Assay [9] has as its system KB. Nature of the assay: Growth inhibition of human KB cells at 10 uM after 72 hrs by MTS assay. Type of assay: functional. As to conditions: read-out: GI. The essentials: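 KB cells were grown in DMEM with 25 mM glucose and 10% FCS at 37 °C, 5% CO2, and seeded at 500 cells/well. 24 h later, compound in DMSO (1% final) was added at 10 µM or 1 µM for 72 h; controls received DMSO alone. Runs were in duplicate. Viable cells were read with MTS at 490 nm.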

Assay [10] in a line: as §2. Also on record: species or system Ovis aries. The essentials: as §3
For assay [11], the species on record is Ovis aries. Nature of the assay: Inhibition of sheep brain microtubule disassembly by UV spectrophotometric analysis. The arrangement: concentration or dose not given beside the values.

Calls of active or inactive are those of the source. No cut-off for these calls is given here. Bounds are passed on as bounds.

What is called GI50 is the concentration at which growth is held to half of that of the control. In general, IC50 refers to the point on the concentration scale where inhibition reaches its midpoint. The inhibition is the drop in the measured response relative to a control, in per cent. As usually defined, the IC25 is the point of the concentration-response curve where the effect stands at 25%.

The compound `COc1cc2c(c(OC)c1OC)-c1ccc(OC)c(=O)cc1[C@@H](NC(C)=O)CC2` [COLCHICINE] came in with a GI50 with KB [1] of 0.0042 µM. Further, the IC50 result in [2] and in [3] was “Not Active” throughout.

For the compound `N#C/C(=C\c1cccnc1)c1c[nH]c2ccccc12`, the concentration for 50% growth inhibition (GI50) is > 50 µM in the assay with A549; > 50 µM with MDA-MB-231; > 50 µM in assay [4]; > 50 µM in the assay on HepG2; 21.6 µM in the assay with K562; > 50 µM in assay [6]. Besides, the GI50 (in the assay with NCI-H460; in the assay with MCF7; in the assay on HT-29; in [8]) was > 50 µM each time. In the assay listed under Ovis aries [5], this compound registered an inhibition of 11%. The IC25 in the assay with NCI-H460 was found to be 18.5 µM; with MCF7, 28.6 µM; with HT-29 it was 7.5 µM. The result in the assay listed under Ovis aries [7] was inactive. Also, the inhibition of growth at 10 µM with KB [9] was 27%.

For the compound `CC(=O)O[C@H]1C(=O)[C@@]2(C)[C@H]([C@H](OC(=O)c3ccccc3)[C@]3(O)C[C@H](OC(=O)[C@H](O)[C@@H](NC(=O)c4ccccc4)c4ccccc4)C(C)=C1C3(C)C)[C@]1(OC(C)=O)CO[C@@H]1C[C@@H]2O` [PACLITAXEL], it took 0.001 µM to inhibit growth in the assay with KB [1] by half (GI50). Besides, the figures for the IC50 entry in [2], in assay [10] and in assay [3] were “Not Active”, 1 µM and “Not Active”, respectively.

Regarding `COc1ccc2c(c1)c(/C(C#N)=C/c1cccnc1)cn2C`, the IC50 result in [2] was “Not Active”; in assay [10], 115 µM; in [3], “Not Active”. This compound displayed an inhibition in the assay listed under Ovis aries [5] of 53%. The compound also registered an Activity in the assay filed under Ovis aries [11] of 15%. Besides, the inhibition of growth at 10 µM with KB [9] worked out at 33%.

`CC(=O)O[C@@]12CO[C@@H]1C[C@H](O)[C@@]1(C)C(=O)[C@H](O)C3=C(C)[C@@H](OC(=O)[C@H](O)[C@@H](NC(=O)OC(C)(C)C)c4ccccc4)C[C@@](O)([C@@H](OC(=O)c4ccccc4)[C@H]21)C3(C)C` [DOCETAXEL ANHYDROUS] registered a concentration for 50% growth inhibition (GI50) in the assay with KB [1] of 0.00013 µM. Further, the IC50 result in assay [2] and in assay [3] was “Not Active” in each case.
